Data set [1] deals with Raji. Nature of the data set: TPA-induced EBV-early antigen activation in human Raji cells at 3.2 nmol after 48 hrs relative to TPA. To be noted: human gammaherpesvirus 4.
Data set [2] in a line: Cytotoxicity against human Raji cells assessed as cell viability at 0.32 nmol after 48 hrs by trypan blue assay. It is filed as cell-based. To be noted: read-out: Activity. The gist of the method: (§1)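 Raji cells grown to 10^6 cells/mL, pelleted and resuspended in RPMI 1640 with 10% FCS containing 4 mM n-butyric acid and 32 pmol TPA (20 ng/mL). Test compound added in DMSO at 32, 3.2 or 0.32 nmol (footnote also defines 16 nmol as 500 mol ratio). Incubated 48 h at 37 °C. Viable cells counted by Trypan Blue on a hemocytometer.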

The nature of data set [3]: Cytotoxicity against human Raji cells assessed as cell viability at 3.2 nmol after 48 hrs by trypan blue assay. The note with it: read-out: Activity. It is filed as cell-based. The gist of the method:
as §1

The test system of data set [4] is Raji. Nature of the data set: TPA-induced EBV-early antigen activation in human Raji cells at 0.32 nmol after 48 hrs relative to TPA. To be noted: human gammaherpesvirus 4.
The test system of data set [5] is Raji. Description: TPA-induced EBV-early antigen activation in human Raji cells at 32 nmol after 48 hrs relative to TPA. To be noted: human gammaherpesvirus 4.
Data set [6] is described as follows: Cytotoxicity against human Raji cells assessed as cell viability at 32 nmol after 48 hrs by trypan blue assay. It is filed as cell-based. To be noted: read-out: Activity. The gist of the method: as §1
The subject of data set [7] is Raji. Description: TPA-induced EBV-early antigen activation in human Raji cells at 16 nmol after 48 hrs relative to TPA. To be noted: human gammaherpesvirus 4.
The nature of data set [8]: Cytotoxicity against human Raji cells assessed as cell viability at 16 nmol after 48 hrs by trypan blue assay. It is filed as cell-based. The note with it: read-out: Activity. The procedure, abridged: as §1
Data set [9] in a line: Inhibition of TPA-induced EBV-early antigen activation in human Raji cells per 32 pmol TPA after 48 hrs. It is filed as cell-based, human gammaherpesvirus 4. The gist of the method:
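EBV-EA induction in Raji cells by 4 mM n-butyric acid plus 32 pmol TPA in RPMI 1640/10% FCS, 37 °C for 48 h, with compound at mol ratios to TPA of 10 to 1000. EA-positive cells counted blind, ≥500 per assay, relative to TPA-only control. IC50 is the mol ratio to TPA giving 50% inhibition, estimated by probit transformation.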

As to `CC(C)=CCC/C(C)=C/Cc1c(O)c(O)cc2oc3cc(O)c(CC=C(C)C)c(O)c3c(=O)c12` [NORCOWANIN], the EBV-EA activation came to 70.1% in the data set with Raji [1], 94.2% in the data set with Raji [4], 0% in the data set with Raji [5] and 31.9% in the data set on Raji [7]. Also, the viability at 48 h, 0.32 nmol in data set [2] is more than 80%. Moreover, the viability at 48 h, 3.2 nmol in data set [3] was more than 80%. The viability at 48 h, 32 nmol in data set [6] amounted to 70%. In data set [8], the viability at 48 h, 16 nmol is more than 80%. The compound further returned an IC50 in [9] of 315 molar ratio.
For the compound `CC1=C(/C=C/C(C)=C/C=C/C(C)=C/C=C/C=C(C)/C=C/C=C(C)/C=C/C2=C(C)CCCC2(C)C)C(C)(C)CCC1` [BETA CAROTENE], the EBV-EA activation in the data set with Raji [1] amounted to 82.7%; in the data set with Raji [4] it was 100%; in the data set with Raji [5] it was 9.1%; in the data set on Raji [7], 34.3%. In data set [9], this compound yielded an IC50 of 400 molar ratio.
Turning to `COc1c(O)cc2oc3cc(O)c(C/C=C(/C)CO)c(O)c3c(=O)c2c1C/C=C(\C)CCC=C(C)C` [COWANOL], the EBV-EA activation with Raji [1] is 69.6%; in the data set with Raji [4], 93.1%; in the data set on Raji [5], 0%; in the data set with Raji [7], 30.5%. Also, the viability at 48 h, 0.32 nmol in data set [2] is more than 80%. In addition, in data set [3], the viability at 48 h, 3.2 nmol was more than 80%. Further, the viability at 48 h, 32 nmol in [6] was 70%. In addition, the viability at 48 h, 16 nmol in data set [8] was more than 80%. The compound also returned an IC50 in data set [9] of 310 molar ratio.
In the case of `COc1cc2oc3cc(O)c(OC)c(CC=C(C)C)c3c(=O)c2c(O)c1CC=C(C)C`, the EBV-EA activation in the data set on Raji [1] worked out at 62.6%; in the data set on Raji [4], 90.4%; in the data set with Raji [5] it was 0%; in the data set with Raji [7] it was 20.5%. Further, the viability at 48 h, 0.32 nmol in data set [2] is more than 80%. Also, the viability at 48 h, 3.2 nmol in data set [3] was more than 80%. The viability at 48 h, 32 nmol in data set [6] was determined as 70%. Besides, in [8], the viability at 48 h, 16 nmol was more than 80%. Further, the IC50 in [9] worked out at 270 molar ratio.
Take `COc1cc2c(=O)c3c(O)c(C/C=C(\C)CCC=C(C)C)c(O)cc3oc2cc1O` [COWAXANTHONE]: the EBV-EA activation worked out at 76.6% in the data set on Raji [1], 97.5% with Raji [4], 0% with Raji [5] and 40.6% in the data set with Raji [7]. For the same compound, the viability at 48 h, 0.32 nmol in data set [2] was more than 80%. Moreover, in [3], the viability at 48 h, 3.2 nmol was more than 80%. Also, in [6], the viability at 48 h, 32 nmol was determined as 70%. Besides, the viability at 48 h, 16 nmol in data set [8] was more than 80%. The IC50 in [9] came out at 398 molar ratio.
Turning to `COc1c(O)cc2oc3cc(O)c(CC=C(C)C)c(O)c3c(=O)c2c1C/C=C(\C)CCC=C(C)C` [COWANIN], the EBV-EA activation with Raji [1] came out at 71.6%; in the data set on Raji [4] it was 95.8%; in the data set on Raji [5], 0%; with Raji [7] it was 33.6%. In addition, the viability at 48 h, 0.32 nmol in [2] was more than 80%. Moreover, the viability at 48 h, 3.2 nmol in data set [3] was more than 80%. The viability at 48 h, 32 nmol in data set [6] is 70%. Moreover, the viability at 48 h, 16 nmol in data set [8] was more than 80%. Also, in [9], the IC50 amounted to 320 molar ratio.
As for `COc1c(O)cc2oc3cc(O)c(CC=C(C)C)c(O)c3c(=O)c2c1CC=C(C)C` [MANGOSTIN], the EBV-EA activation in the data set with Raji [1] amounted to 60%; in the data set with Raji [4], 89.2%; in the data set with Raji [5] it was 0%; with Raji [7] it was 19.1%. Further, the viability at 48 h, 0.32 nmol in [2] is more than 80%. In data set [3], the viability at 48 h, 3.2 nmol is more than 80%. Further, the viability at 48 h, 32 nmol in [6] stood at 70%. Moreover, the viability at 48 h, 16 nmol in data set [8] is more than 80%. The IC50 in data set [9] amounted to 220 molar ratio.
Turning to `COc1c(O)cc2oc3cc(O)cc(O)c3c(=O)c2c1C/C=C(\C)CCC=C(C)C` [RUBRAXANTHONE], the EBV-EA activation came to 74.1% in the data set on Raji [1], 96.8% in the data set with Raji [4], 0% with Raji [5] and 39.5% with Raji [7]. For the same compound, in data set [2], the viability at 48 h, 0.32 nmol is more than 80%. The viability at 48 h, 3.2 nmol in data set [3] was more than 80%. Moreover, in data set [6], the viability at 48 h, 32 nmol stood at 70%. Besides, the viability at 48 h, 16 nmol in data set [8] was more than 80%. In data set [9], this compound had an IC50 of 340 molar ratio.
As for `COc1c(O)c(CC=C(C)C)c2oc3cc(O)c(CC=C(C)C)c(O)c3c(=O)c2c1CC=C(C)C`, the EBV-EA activation with Raji [1] was determined as 59.2%; in the data set on Raji [4] it was 83.8%; in the data set on Raji [5], 0%; in the data set on Raji [7], 16.3%. For the same compound, the viability at 48 h, 0.32 nmol in data set [2] is more than 80%. Moreover, the viability at 48 h, 3.2 nmol in data set [3] was more than 80%. Besides, the viability at 48 h, 32 nmol in data set [6] amounted to 70%. The viability at 48 h, 16 nmol in data set [8] is more than 80%. Besides, in data set [9], the IC50 was 210 molar ratio.

Source of the values: ChEMBL document CHEMBL1158901, “Chemical constituents of Garcinia fusca: structure elucidation of eight new xanthones and their cancer chemopreventive activity” (J Nat Prod, 2003).
